Test results as given in the EternaBench riboswitch data.

System: MS2 coat protein
Experiment: apparent Kd, MS2 coat protein; higher = weaker binding; RNA-MaP array; FMN 200 µM where present
In short: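 Two titrations, one without ligand and one with constant ligand, were run with SNAP-549-labelled MS2 coat protein from 0.7 or 1.5 nM, doubling to 3 µM. The targets were designs transcribed by stalled E. coli RNA polymerase on Illumina sequencing-chip clusters, in 100 mM Tris-HCl pH 7.5, 80 mM KCl, 4 mM MgCl2, BSA, DTT, yeast tRNA and Tween-20. The apparent Kd is the median of filtered per-cluster binding-curve fits, with green signal normalised to red-channel RNA signal and control-cluster median Fmax.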

[1] = designed as: ON switch for flavin mononucleotide, no ligand
[2] = ligand present: flavin mononucleotide, designed as: ON switch for flavin mononucleotide
[3] = designed as: OFF switch for flavin mononucleotide, no ligand
[4] = ligand present: flavin mononucleotide, designed as: OFF switch for flavin mononucleotide

Sequence | apparent Kd [1] [nM] | apparent Kd [2] [nM] | apparent Kd [3] [nM] | apparent Kd [4] [nM]
GUAGCAUUAAUAGGAUAUUCAUACCGGAAACGGACAUGAGGAUCACCCAUGUGGCGAAAGCCUUGGGAGAAGGUAAUAUGCUAC | 821 | 240 | – | –
CUGGUUCUCGUAGGAUAUGUAGGAUAUGCCUACAUGAGGAUCACCCAUGUUCGCAUGGCAGAAGGACAGAAGGACGAUCACCAC | 323 | 20.7 | – | –
AAUAUGAGCUGGUUUAAAACCUAAACAUGAGGAUCACCCAUGUAGGAUAUCAGCACGAUAAGUGCUGAGAAGGACAUCCAGCUC | – | – | 15 | 14.7
UGGUACUAGGGAGGAUAUGGGAAGAUACAUGAGGAUCACCCAUGUUUAAGAAUGCCGAGAGGCAACUAGAAGGCCCGAGUACCU | 456 | 21.6 | – | –
AAAUAAUUGUCAGGAUAUGGCAUGUAGACGAUGCCAGAAGGGACAUGAGGAUCACCCAUGUUGCUCAACACUGGGAGACGUAAG | – | – | 133 | 273
UUGUUGUAUGUAGGAUAUGCGUAUUAUUAUUAUGCAGAAGGACAUGAGGAUCACCCAUGUAUAUUAUUAUUAUAUGUUAUAUAU | – | – | 26.2 | 36.3
AGACGGAGCAGAGGAUAUACAUGAGGAUCACCCAUGUAAAUGAAAGAUAGCAGCAAAGCUGCAAUGUAGAAGGCUGCUCCGUCA | – | – | 29.2 | 83.8
GCGAAUAACGAGGAUAUCGUAUCGGAAACGAUACGAGAAGGUGUAACAUGAGGAUCACCCAUGUUCCUCAACGC | – | – | 37.5 | 36.4
ACACGACAUGAGGAUCACCCAUGUUUCCGAUUCACAGGAUAUGGGACAUCCGGAGGGUGACCAGAAGGGUGACUCG | 151 | 28.3 | – | –
ACAUGAUAUGUAGGAUAUCACAUUAAUUGUUUUAUAAUUGUAUUUAGGAUUUGAGAAGGACAUUUACAUGAGGAUCACCCAUGU | – | – | 15.8 | 11.3
UAAGACUAGCAUUGGUAUCUCCACAUGAGGAUCACCCAUGUCUAGGAUAUGAGCAGCAAAGCUGCUUAGAAGGAGACGCUAGUC | – | – | 8.47 | 12.6
UUCAUGUUAGGAUAUUCCGCCACAGAGAAAGUCUGUGGAAUGAAGAAGGGACAUGAGGAUCACCCAUGUUCCAA | – | – | 15.1 | 15.9
CAGUACUGAGGAUAUACAUGAGGAUCACCCAUGUCCUAAAAGUAGGAUACUACUAUUAGUAGAAGGCAGUACUG | – | – | 17.9 | 190
AAAAAACAUGAGGAUCACCCAUGUCAGGAUAUCGUGCAGAAAAAAAAAAAAAACUGCACGAGAAGGGACAUGAA | – | – | 236 | 192
UUUUAACAUGAGGAUCACCCAUGUGAGGAUAUCGAAAUUUAUAUUAAUAUUAUUAAUUCGAGAAGGCACAUUUU | – | – | 117 | 117
CGAUGGCAUGUAGGAUAUCGAGCUCAAAGAGCUCGAGAAGGACAUGAGGAUCACCCAUGUGCACACAGACAGUGUGCGCUAUCG | – | – | 37 | 181
GGAUUACAUGAGGAUCACCCAUGUGAGGAUAUCGAUGUCCUGGGUGGAGUGCGGGACUCGAGAAGGCACUUGGA | – | – | 60.5 | 229
AGGCGACAUGAGGAUCACCCAUGUGAGGAUAUCGAACUCUACUGUUGUGAGAGUAAGGCGAGAAGGCACACAGU | – | – | 22.7 | 25.3
ACAUAAAUUCGAGGAUAUCGGUGAAAUAAUUUACGAGAAGGCGAUAAUAGUUAUAGACUUAUAGACAUGAGGAUCACCCAUGUA | 30.3 | 27.6 | – | –
ACAGAGCCUGACAUGAGGAUCACCCAUGUUAGAUUGUUAUGUUAGGAUAUUGUCUAGCAACUAGACAAGAAGGGAUGCUCUGUG | 20.1 | 14.3 | – | –
GGUACUCAAAGAGUACUUGGUCGAACAUGAGGAUCACCCAUGUAGGAUAUGCAAAGCUAGAAGUAGCAGAAGGACAUGUGCAGC | – | – | 14.4 | 22.1
CUUAGGUGAGGAUAUUAGUAGUAAAUGAAUAAAAUUAUUACUGAGAAGGCACAUGAGGAUCACCCAUGUUCCUC | – | – | 35.8 | 444
GGAUCGAUGUAGAAGGCUGUCUUAAAAUAGGACAGAGGAUAUACAUGAGGAUCACCCAUGUACUCCUUUAAAAUGAUCCAAAUA | – | – | 5.81 | 9.65
AUUUUGUGAGGAUAUGUGGCUUCGAUCGUGAAAACGAGGCUACAGAAGGCACAUGAGGAUCACCCAUGUUCCUA | – | – | 20.5 | 169
ACAUGAGGAUCACCCAUGUUGAAUUAGGAUAUUUGACUGCACAUGAGGUUCUCCCAUGUUCUACCGGAGAAGGGAUUAAUAAUU | 549 | 240 | – | –
UGUCGGAGCUGAGGAUAUUACAUGAGGAUCACCCAUGUAUGAACCAAUAGCUGGAAACAGCAAUGUAAGAAGGCUGCUCCGACA | – | – | 5.65 | 34.1
ACAUGAGGAUCACCCAUGUUUUUCGGGUACUCUUUUUACAGCAAGGAUAUGCAUUAUUUUUUUACGCAGAAGGUGCUUUACGUC | – | – | 114 | 196
AGUAGUUUAACAUGAGGAUCACCCAUGUAUCUAUCUGUAACCUAGGAUAUGGACGUUGUAUUUAACCAGAAGGAGGAUCGUUUA | 28.5 | 17 | – | –

Sequence | apparent Kd [1] [nM] | apparent Kd [2] [nM] | apparent Kd [3] [nM] | apparent Kd [4] [nM]
GGAUACAUACAGAAGGAUAUGAGAACAAAGACAUGAGGAUCACCCAUGUACAAAAGGUGGAACAAUCAGAAGGUCUAAACAACAAA | 72.2 | 61.2 | – | –
GUAGAGUAGUGAGGAUAUACGAGCACGAUAGUGCGGCGAUCCAAUAAUACAUGAGGAUCACCCAUGUAGAAGGCACUUCUCUAC | – | – | 7.43 | 81.2
UCCUGGCGAGGAUAUACAAUGUUUUUCACGUUUUGUUUCGAACAUGAGGAUCACCCAUGUAGAAGGUGCUACUG | – | – | 53.2 | 44.7
CAUAGGCGAGGAUAUACAUGAGGAUCACCCAUGUAAGGAAACCUGGCAGACUCAGAAUGUAGAAGGCGCACUGA | – | – | 21.6 | 41
GGGCGACAUGAGGAUCACCCAUGUAACCUAAACGAAGGAUAUGGGCCUGAACGUCCAGGACCAGAAGGUCGGAAAU | 23.6 | 17.9 | – | –
GCAGUGUCAGGAUAUAGUUCGAGUUCGGAAAUGAGCUUGAGCUAGAAGGGACAUGAGGAUCACCCAUGUGCUGU | – | – | 38 | 83.2
GGAUGAGCAAUAGGAUAUGCUGGGAUUGAAUGGGUAGAAGGAUUUCUAGUGGUAAAGACAUGAGGAUCACCCAUGUCGCGGCCC | 45.7 | 45.2 | – | –
UUAUGUCGCGUAGGAUAUCACUAGAGUUGUAAUUUAAUUGUAAUUUCGAUGUGAGAAGGACGUACACAUGAGGAUCACCCAUGU | – | – | 19.5 | 16.3
GGACCUCCUGAGGAUAUUGCAUCACCCGACUGAUAAGAAGGCAGAACAUGAGGAUCACCCAUGUGGGUACUCGG | – | – | 32.3 | 36.1
GGGCGCCACGUAGGAUAUCUUCCGUAUGGGUCCCAUCAUAGCACAUGAGGAUCACCCAUGUGGGUAGAGAAGGACGGUUUGCCG | – | – | 221 | 59.5
CUCACAAGAGGAUAUUAAUAGCUUAACAUGAGGAUCACCCAUGUCCUUUUCUCGGGAUUUUGAGAAGGCUUGUGUG | – | – | 341 | 189
CGGUCGAUGUAAGGAUAUCGACUGGAAUACAGUCGAGAAGGUACAUGAGGAUCACCCAUGUAAACCUAUAAUAAAUAACGACCG | – | – | 11.7 | 14.4
GGAAUAUUUACAGGAUAUGUUUUGUUAAGUCGAGCAGAAGGGUAGAUGUCUUACACGGUUUGUUACAUGAGGAUCACCCAUGUU | 114 | 35.1 | – | –
GUGGUGCAUAUACGUGGAUGUACAUGAGGAUCACCCAUGUAAGAGGAUAUGCGGAUACUAGCUCAGCAGAAGGCUUACAAAUAA | – | – | 16.1 | 73.8
ACCAUUUACUAAUCCUCUAUACAUGAGGAUCACCCAUGUUUUGAGGAUAUCAGCGUGAAACACGCUGAGAAGGCAAAACAUUCG | – | – | 73.5 | 104
GGAAAACAUGAGGAUCACCCAUGUGAGGAUAUCGAUGUCCAAUUUAAAGUGCGGGACUCGAGAAGGCACUUGGA | – | – | 43 | 30.1
CCAUGGCAUGUAGGAUAUGUCUGACAAAGUCAGACAGAAGGACAUGAGGAUCACCCAUGUAAAAGAAAACCAACAUAGCCAUGG | – | – | 6.23 | 5.88
CCGCAUAUGCAGGAUAUCGUAUCGGAAACGAUACGAGAAGGGUAAACAUGAGGAUCACCCAUGUUCCUUAACGG | – | – | 18 | 16.5
UUCAGCUCGUGAGGAUAUACAUGUGCUGGAAACAGCACUAUUGAGUUCACAUGAGGAUCACCCAUGUAGAAGGCACGAGCUGAG | – | – | 15.2 | 27.9
UGUUGAUAGCAGAAGGACAUGAGGAUCACCCAUGUACGGAUACAAAUAUAUGUAGGAUAUGCUAUUGACUAAGAGUGAGCGUUC | – | – | 5.78 | 7.87
GUAGAGUAAGGAUAUAGAGAAUAGGAUAGAAUGGUUAGAAUCUAGAAGGUACAUGAGGAUCACCCAUGUAAUGU | – | – | 21.9 | 19.8
GGAUGACAAAGUCAUCCAAAUCGAACAUGAGGAUCACCCAUGUAGGAUAUGCAACUCAAAGAGUUGCAGAAGGACAUGUGCUUU | – | – | 40.9 | 172
AUCCUACAUGAGGAUCACCCAUGUCAGGAUAUCCAAGAAAUGUGGCCGUAUCGGCCACGGAGAAGGGACGGGUG | – | – | 40 | 60.8
CCUUGUAGCGGAGGAUAUGGGCCUCACUCAGUCAAAGAGUGAGAAACAUGAGGAUCACCCAUGUCCCAGAAGGCCGCUGCUUGG | 17.8 | 12.8 | – | –
AAAAAAAAAGUAGAGGAUAUCCGAGUGGUAACAUGAGGAUCACCCAUGUGAAGAAAGGAACAUGAGGAGAAGGCUACAAAAAAAAA | 46.6 | 16.6 | – | –
AAGUAGAUCCGAGGAUAUACAAUCCGGAAACGGUACAUGAGGAUCACCCAUGUAGAAGGCGGAUCUACAGGUACUAAAGUACCA | – | – | 6.5 | 8.32
GCGCUUAUACAGAAGGCCAUAUACAUGAGGAUCACCCAUGUUAUUUGGUGGAGGAUAUGUUUUUUAUUACAGGUAGUUGAGCGC | 7.42 | 5.91 | – | –
